Laboratory results as given in ChEMBL document CHEMBL1123382, “Potential tumor- or organ-imaging agents. 27. Polyiodinated 1,3-disubstituted and 1,2,3-trisubstituted triacylglycerols” (J Med Chem, 1986).
“And” between values parts separate entries of the source, which are not always exact repeats. Equal values may be shown once.

Experiments:
Rattus norvegicus [1] = experiment: Biodistribution in Rat blood after 24 hours of iv administration; type: ADME, organism-based; settings: in vivo
Method in brief: (§1)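 125I-labeled compound solubilized in normal saline with Tween-20 and given iv to rats, about 5-30 μCi (9-83 μg) per animal. Three to five rats per time point. Rats killed by exsanguination under ether anesthesia at 5 min, 30 min or 24 h. Organs minced, blotted free of blood and counted for radioiodine. Lines with "per g" are % administered dose per gram ± SEM.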

Rattus norvegicus [2] = experiment: Compound (125I labeled) was evaluated for the total radioactivity in high-density lipoprotein 5 min after intravenous administration.; type: functional
Method in brief: (§2)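 Rat plasma taken 5 or 30 min after iv dosing of 125I-labeled compound (saline/Tween-20) and run on polyacrylamide gel electrophoresis. Gels sectioned and each section gamma-counted. Radioactivity in each band (stacking gel, lipoproteins, albumin, below-albumin) is given as % of total radioactivity applied to the gel.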

Rattus norvegicus [3] = experiment: (§3) Biodistribution in Rat liver after 30 minutes of iv administration; type: ADME, organism-based; settings: in vivo, 0.5 h; method in brief: as §1
Rattus norvegicus [4] = experiment: Biodistribution in Rat lung after 24 hours of iv administration; type: ADME, organism-based; settings: in vivo; method in brief: as §1
Rattus norvegicus [5] = experiment: Liver radioactivity after iv administration of compound (30 min) in rats; type: functional, organism-based
Method in brief: (§4)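 Rats (3-5 per time point) dosed iv with about 5-30 μCi (9-83 μg) of 125I-labeled compound in saline containing Tween-20. Killed by exsanguination under ether at 5 min, 30 min or 24 h. Liver removed, minced, blotted and counted. Values are % administered dose per organ, based on each animal's actual liver weight, ± SEM.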

Rattus norvegicus [6] = experiment: Biodistribution in Rat lung after 30 minutes of iv administration; type: ADME, organism-based; settings: in vivo, 0.5 h; method in brief: as §1
Rattus norvegicus [7] = experiment: Compound was evaluated for the lipid soluble radioactivity extracted from rat plasma at 24 hr after intravenous administration.; type: functional
Method in brief: (§5)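 Liver and plasma taken 0.5 or 24 h after iv dosing of 125I-labeled compound in rats (n = 3-5). Extracted by a modified Folch procedure; value is % lipid (CHCl3/MeOH)-extractable radioactivity ± SEM. Extracts run on TLC in hexane/ethyl acetate 5:2 against unlabeled standard, then 1-cm strips counted to give % parent compound.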

Rattus norvegicus [8] = experiment: Liver radioactivity after iv administration of compound (5 min) in rats; type: functional, organism-based; method in brief: as §4
Rattus norvegicus [9] = experiment: Compound (125I labeled) was evaluated for the total radioactivity in low-density lipoprotein, at 30 min after intravenous administration.; type: functional; method in brief: as §2
Rattus norvegicus [10] = experiment: Compound was evaluated for the lipid soluble radioactivity extracted from rat liver at 24 hr after intravenous administration.; type: functional; method in brief: as §5
Rattus norvegicus [11] = experiment: Biodistribution in Rat liver after 5 minutes of iv administration; type: ADME, organism-based; settings: in vivo; method in brief: as §1
Rattus norvegicus [12] = experiment: Biodistribution in Rat heart after 24 hours of iv administration; type: ADME, organism-based; settings: in vivo; method in brief: as §1
Rattus norvegicus [13] = experiment: Biodistribution in Rat liver after 24 hours of iv administration; type: ADME, organism-based; settings: in vivo; method in brief: as §1
Rattus norvegicus [14] = experiment: Compound (125I labeled) was evaluated for the total radioactivity in stacking gel at 30 min after intravenous administration.; type: functional; method in brief: as §2
Rattus norvegicus [15] = experiment: Compound (125I labeled) was evaluated for the total radioactivity in albumin 5 min after intravenous administration.; type: functional; set-up: concentration or dose not given beside the values; method in brief: as §2
Rattus norvegicus [16] = experiment: Biodistribution in Rat blood after 5 minutes of iv administration; type: ADME, organism-based; settings: in vivo; method in brief: as §1
Rattus norvegicus [17] = experiment: as §3; type: ADME, organism-based; settings: in vivo, 0.5 h; method in brief: as §1; remark: listed apart in the source
Rattus norvegicus [18] = experiment: Compound was evaluated for the lipid soluble radioactivity extracted from rat liver at 0.5 hr after intravenous administration.; type: functional; method in brief: as §5
Rattus norvegicus [19] = experiment: Liver radioactivity after iv administration of compound (24 h) in rats; type: functional, organism-based; method in brief: as §4
Rattus norvegicus [20] = experiment: Compound (125I labeled) was evaluated for the total radioactivity in albumin at 30 min after intravenous administration.; type: functional; set-up: concentration or dose not given beside the values; method in brief: as §2
Rattus norvegicus [21] = experiment: Compound was evaluated for the lipid soluble radioactivity extracted from rat plasma at 0.5 hr after intravenous administration.; type: functional; method in brief: as §5
Rattus norvegicus [22] = experiment: Compound (125I labeled) was evaluated for the total radioactivity in stacking gel 5 min after intravenous administration.; type: functional; method in brief: as §2
Rattus norvegicus [23] = experiment: Biodistribution in Rat heart after 30 minutes of iv administration; type: ADME, organism-based; settings: in vivo, 0.5 h; method in brief: as §1
Rattus norvegicus [24] = experiment: Biodistribution in Rat blood after 30 minutes of iv administration; type: ADME, organism-based; settings: in vivo, 0.5 h; method in brief: as §1
Rattus norvegicus [25] = experiment: Biodistribution in Rat lung after 5 minutes of iv administration; type: ADME, organism-based; settings: in vivo; method in brief: as §1
Rattus norvegicus [26] = experiment: Compound (125I labeled) was evaluated for the total radioactivity in high-density lipoprotein, at 30 min after intravenous administration.; type: functional; method in brief: as §2
Rattus norvegicus [27] = experiment: Compound (125I labeled) was evaluated for the total radioactivity in low-density lipoprotein 5 min after intravenous administration.; type: functional; set-up: concentration or dose not given beside the values; method in brief: as §2
Rattus norvegicus [28] = experiment: Evaluated for the total radioactivity in below albumin at 30 min after intravenous administration.; type: functional; method in brief: as §2
Rattus norvegicus [29] = experiment: Biodistribution in Rat heart after 5 minutes of iv administration; type: ADME, organism-based; settings: in vivo; method in brief: as §1
Rattus norvegicus [30] = experiment: (§6) Biodistribution in Rat liver after 30 minutes of iv administration; per g of tissue; type: ADME, organism-based; settings: in vivo, 0.5 h; method in brief: as §1
Rattus norvegicus [31] = experiment: Biodistribution in Rat blood after 24 hours of iv administration; per g of tissue; type: ADME, organism-based; settings: in vivo; method in brief: as §1
Rattus norvegicus [32] = experiment: Biodistribution in Rat liver after 24 hours of iv administration; per g of tissue; type: ADME, organism-based; settings: in vivo; method in brief: as §1
Rattus norvegicus [33] = experiment: Biodistribution in Rat blood after 5 minutes of iv administration; per g of tissue; type: ADME, organism-based; settings: in vivo; method in brief: as §1
Rattus norvegicus [34] = experiment: Biodistribution in Rat lung after 24 hours of iv administration; per g of tissue; type: ADME, organism-based; settings: in vivo; method in brief: as §1
Rattus norvegicus [35] = experiment: as §6; type: ADME, organism-based; settings: in vivo, 0.5 h; method in brief: as §1; remark: listed apart in the source
Rattus norvegicus [36] = experiment: Biodistribution in Rat lung after 5 minutes of iv administration; per g of tissue; type: ADME, organism-based; settings: in vivo; method in brief: as §1
Rattus norvegicus [37] = experiment: Biodistribution in Rat heart after 30 minutes of iv administration; per g of tissue; type: ADME, organism-based; settings: in vivo, 0.5 h; method in brief: as §1
Rattus norvegicus [38] = experiment: Biodistribution in Rat heart after 24 hours of iv administration; per g of tissue; type: ADME, organism-based; settings: in vivo; method in brief: as §1
Rattus norvegicus [39] = experiment: Biodistribution in Rat liver after 5 minutes of iv administration; per g of tissue; type: ADME, organism-based; settings: in vivo; method in brief: as §1
Rattus norvegicus [40] = experiment: Biodistribution in Rat blood after 30 minutes of iv administration; per g of tissue; type: ADME, organism-based; settings: in vivo, 0.5 h; method in brief: as §1
Rattus norvegicus [41] = experiment: Biodistribution in Rat lung after 30 minutes of iv administration; per g of tissue; type: ADME, organism-based; settings: in vivo, 0.5 h; method in brief: as §1
Rattus norvegicus [42] = experiment: Biodistribution in Rat heart after 5 minutes of iv administration; per g of tissue; type: ADME, organism-based; settings: in vivo; method in brief: as §1

Compound | Total radioactivity (Rattus norvegicus [2]) [%] | Radioactivity (Rattus norvegicus [5]) | Extracted (Rattus norvegicus [7]) [%] | Parent compound (Rattus norvegicus [7]) [%] | Radioactivity (Rattus norvegicus [8]) | Total radioactivity (Rattus norvegicus [9]) [%] | Extracted (Rattus norvegicus [10]) [%] | Parent compound (Rattus norvegicus [10]) [%] | Total radioactivity (Rattus norvegicus [14]) [%] | Total radioactivity (Rattus norvegicus [15]) [%] | Extracted (Rattus norvegicus [18]) [%] | Parent compound (Rattus norvegicus [18]) [%] | Radioactivity (Rattus norvegicus [19]) | Total radioactivity (Rattus norvegicus [20]) [%] | Extracted (Rattus norvegicus [21]) [%] | Parent compound (Rattus norvegicus [21]) [%] | Total radioactivity (Rattus norvegicus [22]) [%] | Total radioactivity (Rattus norvegicus [26]) [%] | Total radioactivity (Rattus norvegicus [27]) [%] | Total radioactivity (Rattus norvegicus [28]) | other results
Nc1c(I)cc(I)c(CCCCCCCCCCCCCCCCC(=O)OCC(COC(=O)CCCCCCCCCCCCCCCCc2c(I)cc(I)c(N)c2I)OC(=O)CCCCCCCCCCCCCCCCc2c(I)cc(I)c(N)c2I)c1I | 32.7 | 38.8 | 54.2 | 20.2 | 54.4 | 15.1 | 73.4 | 9.5 | 3.8 | 20.3 | 50.7 | 15.1 | 3 | 46.2 | 70.1 | 29.2 | 6.4 | 28.1 | 32.2 | 7.1% and 6.8% | Biodistribution (Rattus norvegicus [1]): 0.06%; Biodistribution (Rattus norvegicus [3]): 5.28%; Biodistribution (Rattus norvegicus [4]): 0.07%; Biodistribution (Rattus norvegicus [6]): 0.94%; Biodistribution (Rattus norvegicus [11]): 0.52% and 6.68%; Biodistribution (Rattus norvegicus [12]): 0.03%; Biodistribution (Rattus norvegicus [13]): 0.14% and 0.44%; Biodistribution (Rattus norvegicus [16]): 4.14%; Biodistribution (Rattus norvegicus [17]): 5.28%; Biodistribution (Rattus norvegicus [23]): 0.92%; Biodistribution (Rattus norvegicus [24]): 2.1%; Biodistribution (Rattus norvegicus [25]): 1.08%; Biodistribution (Rattus norvegicus [29]): 0.74%
CCCCCCCCCCCCCCCC(=O)OC(COC(=O)C(CC)Cc1c(I)cc(I)c(N)c1I)COC(=O)C(CC)Cc1c(I)cc(I)c(N)c1I (centres undefined) | 55.1 | 30.2 | 82.1 | 77.4 | 18.4 | 29.7 | 93.9 | 91.7 | 6.8 | 3.2 | 88.4 | 86 | 52.1 | 3.4 | 86 | 82.6 | 6.2 | 59.7 | 35.4 | 0.1% and 0.3% | Biodistribution (Rattus norvegicus [30]): 4.54%; Biodistribution (Rattus norvegicus [31]): 0.54%; Biodistribution (Rattus norvegicus [32]): 0.26% and 0.33%; Biodistribution (Rattus norvegicus [33]): 7.44%; Biodistribution (Rattus norvegicus [34]): 0.33%; Biodistribution (Rattus norvegicus [35]): 4.54%; Biodistribution (Rattus norvegicus [36]): 1.49%; Biodistribution (Rattus norvegicus [37]): 0.66%; Biodistribution (Rattus norvegicus [38]): 0.21%; Biodistribution (Rattus norvegicus [39]): 0.84% and 2.9%; Biodistribution (Rattus norvegicus [40]): 5.17%; Biodistribution (Rattus norvegicus [41]): 1.1%; Biodistribution (Rattus norvegicus [42]): 0.87%
CCCCCCCCCCCCCCCC(=O)OC(COC(=O)CCCCCCCCCCCc1c(I)cc(I)c(N)c1I)COC(=O)CCCCCCCCCCCc1c(I)cc(I)c(N)c1I | 12 | 30.7 | 52 | 25.3 | 43.4 | 12.1 | 81.7 | 44.9 | 8.6 | 14.8 | 64.2 | 28.1 | 7.73 | 50.7 | 64.6 | 11.3 | 61.6 | 25.7 | 8.2 | 3.4% and 3.1% | Biodistribution (Rattus norvegicus [1]): 0.1%; Biodistribution (Rattus norvegicus [3]): 4.24%; Biodistribution (Rattus norvegicus [4]): 0.12%; Biodistribution (Rattus norvegicus [6]): 0.73%; Biodistribution (Rattus norvegicus [11]): 0.64% and 5.84%; Biodistribution (Rattus norvegicus [12]): 0.12%; Biodistribution (Rattus norvegicus [13]): 0.14% and 1.06%; Biodistribution (Rattus norvegicus [16]): 2.74%; Biodistribution (Rattus norvegicus [17]): 4.24%; Biodistribution (Rattus norvegicus [23]): 1.06%; Biodistribution (Rattus norvegicus [24]): 1.49%; Biodistribution (Rattus norvegicus [25]): 1.38%; Biodistribution (Rattus norvegicus [29]): 1.43%
